Assay results taken from ChEMBL document CHEMBL1240399.

Key:
[1] = substrate: CC(C)(O/N=C(\C(=O)N[C@@H]1C(=O)N2C(C(=O)[O-])=C(C[n+]3ccccc3)CS[C@H]12)c1csc(N)n1)C(=O)O; test: (§1) Activity of Pseudomonas aeruginosa GES-13 beta lactamase assessed as hydrolysis by spectrometry
In short: (§2)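 GES-13 expressed in E. coli(pB-ges13), released by sonication in 20 mM Tris pH 8.0, purified by Q-Sepharose (0–1 M NaCl gradient) then S-Sepharose after dialysis against 20 mM MES pH 6.0 (eluted 400–500 mM NaCl); >95% pure by SDS-PAGE. Hydrolysis of penicillin G, nitrocefin, cephalothin, cefotaxime, ceftazidime, aztreonam and imipenem followed spectrophotometrically; kinetic parameters derived.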

[2] = substrate: CC1(C)S[C@@H]2[C@H](NC(=O)Cc3ccccc3)C(=O)N2[C@H]1C(=O)O; test: as §1; in short: as §2
[3] = substrate: CO/N=C(\C(=O)N[C@@H]1C(=O)N2C(C(=O)O)=C(COC(C)=O)CS[C@H]12)c1csc(N)n1; test: as §1; in short: as §2
[4] = substrate: C[C@@H](O)[C@H]1C(=O)N2C(C(=O)O)=C(SCCNC=N)C[C@H]12; test: as §1; in short: as §2
[5] = substrate: C[C@H]1[C@H](NC(=O)/C(=N\OC(C)(C)C(=O)O)c2csc(N)n2)C(=O)N1S(=O)(=O)O; test: as §1; in short: as §2
[6] = substrate: O=C(Cc1cccs1)N[C@@H]1C(=O)N2C(C(=O)O)=C(/C=C/c3ccc([N+](=O)[O-])cc3[N+](=O)[O-])CS[C@H]12; test: as §1; in short: as §2
[7] = substrate: CC(=O)OCC1=C(C(=O)O)N2C(=O)[C@@H](NC(=O)Cc3cccs3)[C@H]2SC1; test: (§3) Ratio of Kcat/Km for Pseudomonas aeruginosa GES-13 beta lactamase assessed as hydrolysis by spectrometry; in short: as §2
[8] = substrate: CC(C)(O/N=C(\C(=O)N[C@@H]1C(=O)N2C(C(=O)[O-])=C(C[n+]3ccccc3)CS[C@H]12)c1csc(N)n1)C(=O)O; test: as §3; in short: as §2
[9] = substrate: CC1(C)S[C@@H]2[C@H](NC(=O)Cc3ccccc3)C(=O)N2[C@H]1C(=O)O; test: as §3; in short: as §2
[10] = substrate: CO/N=C(\C(=O)N[C@@H]1C(=O)N2C(C(=O)O)=C(COC(C)=O)CS[C@H]12)c1csc(N)n1; test: as §3; in short: as §2
[11] = substrate: C[C@H]1[C@H](NC(=O)/C(=N\OC(C)(C)C(=O)O)c2csc(N)n2)C(=O)N1S(=O)(=O)O; test: as §3; in short: as §2
[12] = substrate: O=C(Cc1cccs1)N[C@@H]1C(=O)N2C(C(=O)O)=C(/C=C/c3ccc([N+](=O)[O-])cc3[N+](=O)[O-])CS[C@H]12; test: as §3; in short: as §2

B1: Beta-lactamase GES-13 (Pseudomonas aeruginosa), D1MIX9 (protein)
chain: MRFIHALLLAGIAHSAYASEKLTFKTDLEKLEREKAAQIGVAIVDPQGEIVAGHRMAQRFAMCSTFKFPLAALVFERIDSGTERGDRKLSYGPDMIVKWSPATERFLASGHMTVLEAAQAAVQLSDNGATNLLLREIGGPAAMTQYFRKIGDSVSRLDRKEPEMNDNTPGDLRDTTTPIAMARTVAKVLYGGALTSTSTHTIERWLIGNQTGDATLRAGFPKDWVVGEKTGTCANGGRNDIGFFKAQERDYAVAVYTTAPKLSAVERDELVASVGQVITQLILSTDK
Km [1]: 229 µM
kcat [1]: 30.4 s⁻¹
Km [2]: 139 µM
kcat [2]: 13.5 s⁻¹
Km [3]: 63 µM
kcat [3]: 69 s⁻¹
kcat [4]: < 0.01 s⁻¹
Km [5]: 405 µM
kcat [5]: 35.6 s⁻¹
Km [6]: 197 µM
kcat [6]: 29.3 s⁻¹
kcat/Km [7]: 100000 M⁻¹ s⁻¹
kcat/Km [8]: 130000 M⁻¹ s⁻¹
kcat/Km [9]: 100000 M⁻¹ s⁻¹
kcat/Km [10]: 1.09e+06 M⁻¹ s⁻¹
kcat/Km [11]: 90000 M⁻¹ s⁻¹
kcat/Km [12]: 150000 M⁻¹ s⁻¹
